From ChEMBL document CHEMBL1126068, “Renin inhibitors containing C-termini derived from mercaptoheterocycles” (J Med Chem, 1992)

Assays:
[1] = Peak change in heart rate (average) at the dose of 0.42 mg/kg administered through intravenously in Rhesus monkeys.; assay type: functional, Cercopithecidae; conditions: route intravenous
Procedure, shortened: (§1)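 Conscious male and female rhesus monkeys kept on a low-sodium diet, given furosemide the evening before, and fasted 18 h before and during the study. MAP was read directly and blood drawn for PRA through chronic arterial access ports. Compound was given IV via venous catheter in 0.05% acetic acid/5% dextrose/H2O, 20 min after a vehicle control. Time courses were plotted and peak changes taken; N = 2.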

[2] = Inhibition of plasma renin determined at Peak change in mean arterial pressure at the dose of 0.42 mg/kg administered through intravenously in Rhesus monkeys.; assay type: functional; conditions: Cercopithecidae, route intravenous; procedure, shortened: as §1
Renin = target: T1, Renin (Homo sapiens, UniProt P00797); assay: The compound was tested in vitro for inhibition of human plasma renin.; assay type: cell-free
T1 sequence (P00797 whole entry): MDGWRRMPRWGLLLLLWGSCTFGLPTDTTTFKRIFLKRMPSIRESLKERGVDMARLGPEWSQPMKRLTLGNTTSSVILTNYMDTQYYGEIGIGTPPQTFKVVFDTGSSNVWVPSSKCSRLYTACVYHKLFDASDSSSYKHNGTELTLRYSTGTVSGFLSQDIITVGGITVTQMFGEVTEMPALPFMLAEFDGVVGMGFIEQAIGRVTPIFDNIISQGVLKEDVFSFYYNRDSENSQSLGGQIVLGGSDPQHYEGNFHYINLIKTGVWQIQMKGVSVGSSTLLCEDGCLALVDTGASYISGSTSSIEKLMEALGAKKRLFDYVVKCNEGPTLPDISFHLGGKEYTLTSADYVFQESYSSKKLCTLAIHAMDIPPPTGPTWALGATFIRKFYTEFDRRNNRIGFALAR
Procedure, shortened: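 Lyophilized human plasma was reconstituted in distilled water on the assay day. Angiotensin I was measured by radioimmunoassay (commercial kit) at pH 7.4 in phosphate buffer, 37 °C, with PMSF to block angiotensinases. Inhibitors came from a 1 mM DMF stock serially diluted to 3–5 concentrations, run in duplicate and averaged. IC50 was calculated by linear regression.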

[3] = Peak change in mean arterial pressure (average) at the dose of 0.42 mg/kg administered through intravenously in Rhesus monkeys.; assay type: functional, Cercopithecidae, Artery; conditions: route intravenous; procedure, shortened: as §1
[4] = Inhibition of plasma renin determined at Peak change in mean arterial pressure at the dose of 0.44 mg/kg administered through intravenously in Rhesus monkeys.; assay type: functional; conditions: Cercopithecidae, route intravenous; procedure, shortened: as §1
[5] = Peak change in heart rate (average) at the dose of 0.44 mg/kg administered through intravenously in Rhesus monkeys.; assay type: functional, Cercopithecidae; conditions: route intravenous; procedure, shortened: as §1
[6] = Peak change in mean arterial pressure (average) at the dose of 0.44 mg/kg administered through intravenously in Rhesus monkeys.; assay type: functional, Cercopithecidae, Artery; conditions: route intravenous; procedure, shortened: as §1
[7] = Peak change in heart rate (average) at the dose of 0.40 mg/kg administered through intravenously in Rhesus monkeys.; assay type: functional, Cercopithecidae; conditions: dose 0.4 mg/kg; route intravenous; procedure, shortened: as §1
[8] = Inhibition of plasma renin determined at Peak change in mean arterial pressure at the dose of 0.40 mg/kg administered through intravenously in Rhesus monkeys.; assay type: functional; conditions: Cercopithecidae, route intravenous; procedure, shortened: as §1
[9] = Peak change in mean arterial pressure (average) at the dose of 0.40 mg/kg administered through intravenously in Rhesus monkeys.; assay type: functional, Cercopithecidae, Artery; conditions: dose 0.4 mg/kg; route intravenous; procedure, shortened: as §1
[10] = Peak change in heart rate (average) at the dose of 0.39 mg/kg administered through intravenously in Rhesus monkeys.; assay type: functional, Cercopithecidae; conditions: route intravenous; procedure, shortened: as §1
[11] = Inhibition of plasma renin determined at Peak change in mean arterial pressure at the dose of 0.39 mg/kg administered through intravenously in Rhesus monkeys.; assay type: functional; conditions: Cercopithecidae, route intravenous; procedure, shortened: as §1
[12] = Peak change in mean arterial pressure (average) at the dose of 0.39 mg/kg administered through intravenously in Rhesus monkeys.; assay type: functional, Cercopithecidae, Artery; conditions: route intravenous; procedure, shortened: as §1
[13] = Peak change in heart rate (average) at the dose of 0.34 mg/kg administered through intravenously in Rhesus monkeys.; assay type: functional, Cercopithecidae; conditions: route intravenous; procedure, shortened: as §1
[14] = Peak change in mean arterial pressure (average) at the dose of 0.34 mg/kg administered through intravenously in Rhesus monkeys.; assay type: functional, Cercopithecidae, Artery; conditions: route intravenous; procedure, shortened: as §1
[15] = Inhibition of plasma renin determined at Peak change in mean arterial pressure at the dose of 0.34 mg/kg administered through intravenously in Rhesus monkeys.; assay type: functional; conditions: Cercopithecidae, route intravenous; procedure, shortened: as §1
[16] = Peak change in heart rate (average) at the dose of 0.88 mg/kg administered through intravenously in Rhesus monkeys.; assay type: functional, Cercopithecidae; conditions: route intravenous; procedure, shortened: as §1
[17] = Peak change in mean arterial pressure (average) at the dose of 0.88 mg/kg administered through intravenously in Rhesus monkeys.; assay type: functional, Cercopithecidae, Artery; conditions: route intravenous; procedure, shortened: as §1
[18] = Inhibition of plasma renin determined at Peak change in mean arterial pressure at the dose of 0.88 mg/kg administered through intravenously in Rhesus monkeys.; assay type: functional; conditions: Cercopithecidae, route intravenous; procedure, shortened: as §1
[19] = Peak change in heart rate (average) at the dose of 0.35 mg/kg administered through intravenously in Rhesus monkeys.; assay type: functional, Cercopithecidae; conditions: route intravenous; procedure, shortened: as §1
[20] = Peak change in mean arterial pressure (average) at the dose of 0.35 mg/kg administered through intravenously in Rhesus monkeys.; assay type: functional, Cercopithecidae, Artery; conditions: route intravenous; procedure, shortened: as §1
[21] = Inhibition of plasma renin determined at Peak change in mean arterial pressure at the dose of 0.35 mg/kg administered through intravenously in Rhesus monkeys.; assay type: functional; conditions: Cercopithecidae, route intravenous; procedure, shortened: as §1
[22] = Peak change in heart rate (average) at the dose of 1.19 mg/kg administered through intravenously in Rhesus monkeys.; assay type: functional, Cercopithecidae; conditions: route intravenous; procedure, shortened: as §1
[23] = Peak change in mean arterial pressure (average) at the dose of 1.19 mg/kg administered through intravenously in Rhesus monkeys.; assay type: functional, Cercopithecidae, Artery; conditions: route intravenous; procedure, shortened: as §1
[24] = Inhibition of plasma renin determined at Peak change in mean arterial pressure at the dose of 1.19 mg/kg administered through intravenously in Rhesus monkeys.; assay type: functional; conditions: Cercopithecidae, route intravenous; procedure, shortened: as §1

SMILES	IC50 (Renin) [nM]	other results
CC(C)(C)OC(=O)N[C@@H](Cc1ccccc1)C(=O)N[C@@H](Cc1c[nH]cn1)C(=O)N[C@@H](CC1CCCCC1)[C@@H](O)CSc1nnnn1CCN1CCOCC1	39	Peak deltaHR [1]: -8 beats min-1; inhibition in vivo at 0.42 mg/kg [2]: 90%; Peak deltaMAP [3]: -10.5 mmHg
Cc1ccnc(SC[C@H](O)[C@H](CC2CCCCC2)NC(=O)[C@H](Cc2cnc[nH]2)NC(=O)[C@H](Cc2ccccc2)NC(=O)OC(C)(C)C)n1	240	–
CC(C)(C)OC(=O)N[C@@H](Cc1ccccc1)C(=O)N[C@@H](Cc1c[nH]cn1)C(=O)N[C@@H](CC1CCCCC1)[C@@H](O)CSc1nnc(Nc2ccccc2)s1	3310	–
CC(C)(C)OC(=O)N[C@@H](Cc1ccccc1)C(=O)N[C@@H](Cc1cnc[nH]1)C(=O)N[C@@H](CC1CCCCC1)[C@@H](O)CSc1nnnn1CC(=O)O	396	–
CC(C)(C)OC(=O)N[C@@H](Cc1ccccc1)C(=O)N[C@@H](Cc1c[nH]cn1)C(=O)N[C@@H](CC1CCCCC1)[C@@H](O)CSc1nnc(C(F)(F)F)n1CCc1ccncc1	41	inhibition in vivo at 0.44 mg/kg [4]: 93%; Peak deltaHR [5]: -1 beats min-1; Peak deltaMAP [6]: -10 mmHg
CC(C)(C)OC(=O)N[C@@H](Cc1ccccc1)C(=O)N[C@@H](Cc1c[nH]cn1)C(=O)N[C@@H](CC1CCCCC1)[C@@H](O)CS(=O)(=O)c1nnnn1CCc1cc[n+]([O-])cc1	37	Peak deltaHR [7]: 23 beats min-1; inhibition in vivo at 0.4 mg/kg [8]: 98%; Peak deltaMAP [9]: -12 mmHg
CN1CCN(C(=O)Cn2nnnc2SC[C@H](O)[C@H](CC2CCCCC2)NC(=O)[C@H](Cc2c[nH]cn2)NC(=O)[C@H](Cc2ccccc2)NC(=O)OC(C)(C)C)CC1	359	–
CCOC(=O)Cn1nnnc1SC[C@H](O)[C@H](CC1CCCCC1)NC(=O)[C@H](Cc1cnc[nH]1)NC(=O)[C@H](Cc1ccccc1)NC(=O)OC(C)(C)C	207	–
CC(C)(C)OC(=O)N[C@@H](Cc1ccccc1)C(=O)N[C@@H](Cc1cnc[nH]1)C(=O)N[C@@H](CC1CCCCC1)[C@@H](O)CSc1nnnn1CC(=O)NCCN1CCOCC1	314	–
CN(C)CCn1nnnc1SC[C@H](O)[C@H](CC1CCCCC1)NC(=O)[C@H](Cc1cnc[nH]1)NC(=O)[C@H](Cc1ccccc1)NC(=O)OC(C)(C)C	145	–
CN(C)CCNC(=O)Cn1nnnc1SC[C@H](O)[C@H](CC1CCCCC1)NC(=O)[C@H](Cc1c[nH]cn1)NC(=O)[C@H](Cc1ccccc1)NC(=O)OC(C)(C)C	1290	–
CC(C)(C)OC(=O)N[C@@H](Cc1ccccc1)C(=O)N[C@@H](Cc1cnc[nH]1)C(=O)N[C@@H](CC1CCCCC1)[C@@H](O)CSc1nnnn1CC(N)=O	448	–
CC(C)(C)OC(=O)N[C@@H](Cc1ccccc1)C(=O)N[C@@H](Cc1cnc[nH]1)C(=O)N[C@@H](CC1CCCCC1)[C@@H](O)CSc1ccccn1	198	–
CC(C)(C)OC(=O)N[C@@H](Cc1ccccc1)C(=O)N[C@@H](Cc1c[nH]cn1)C(=O)N[C@@H](CC1CCCCC1)[C@@H](O)CSC1CCCCC1	289	–

Continued, in another order:

IC50 (Renin) [nM]	SMILES	other results
39	Cn1c(SC[C@H](O)[C@H](CC2CCCCC2)NC(=O)[C@H](Cc2c[nH]cn2)NC(=O)[C@H](Cc2ccccc2)NC(=O)OC(C)(C)C)nnc1C(F)(F)F	Peak deltaHR [10]: -5 beats min-1; inhibition in vivo at 0.39 mg/kg [11]: 85%; Peak deltaMAP [12]: -11 mmHg
33	CC(C)(C)OC(=O)N[C@@H](Cc1ccccc1)C(=O)N[C@@H](Cc1c[nH]cn1)C(=O)N[C@@H](CC1CCCCC1)[C@@H](O)CSc1nnnn1CCc1ccc(O)cc1	–
31	CC(C)(C)OC(=O)N[C@@H](Cc1ccccc1)C(=O)N[C@@H](Cc1c[nH]cn1)C(=O)N[C@@H](CC1CCCCC1)[C@@H](O)CSc1nnnn1CCc1ccncc1	Peak deltaHR [13]: 1 beats min-1; Peak deltaMAP [14]: -22 mmHg; inhibition in vivo at 0.34 mg/kg [15]: 95%
392	Cn1nc(C(F)(F)F)nc1SC[C@H](O)[C@H](CC1CCCCC1)NC(=O)[C@H](Cc1c[nH]cn1)NC(=O)[C@H](Cc1ccccc1)NC(=O)OC(C)(C)C	–
81	Cn1cnnc1SC[C@H](O)[C@H](CC1CCCCC1)NC(=O)[C@H](Cc1c[nH]cn1)NC(=O)[C@H](Cc1ccccc1)NC(=O)OC(C)(C)C	Peak deltaHR [16]: 17 beats min-1; Peak deltaMAP [17]: -9 mmHg; inhibition in vivo at 0.88 mg/kg [18]: 90%
32	Cn1nnnc1SC[C@H](O)[C@H](CC1CCCCC1)NC(=O)[C@H](Cc1c[nH]cn1)NC(=O)[C@H](Cc1ccccc1)NC(=O)OC(C)(C)C	Peak deltaHR [19]: -5 beats min-1; Peak deltaMAP [20]: -9 mmHg; inhibition in vivo at 0.35 mg/kg [21]: 89%
206	C=CCn1c(SC[C@H](O)[C@H](CC2CCCCC2)NC(=O)[C@H](Cc2c[nH]cn2)NC(=O)[C@H](Cc2ccccc2)NC(=O)OC(C)(C)C)nnc1C(F)(F)F	–
708	CC(C)(C)OC(=O)N[C@@H](Cc1ccccc1)C(=O)N[C@@H](Cc1c[nH]cn1)C(=O)N[C@@H](CC1CCCCC1)[C@@H](O)CSc1ncc2ccccn12	–
678	C[n+]1ccc(CCn2nnnc2SC[C@H](O)[C@H](CC2CCCCC2)NC(=O)[C@H](Cc2c[nH]cn2)NC(=O)[C@H](Cc2ccccc2)NC(=O)OC(C)(C)C)cc1	–
124	Cn1ccnc1SC[C@H](O)[C@H](CC1CCCCC1)NC(=O)[C@H](Cc1c[nH]cn1)NC(=O)[C@H](Cc1ccccc1)NC(=O)OC(C)(C)C	Peak deltaHR [22]: -3 beats min-1; Peak deltaMAP [23]: -8.5 mmHg; inhibition in vivo at 1.19 mg/kg [24]: 75%
